In ChEMBL document CHEMBL4330057, “Second generation of diazachrysenes: Protection of Ebola virus infected mice and mechanism of action” (Eur J Med Chem, 2019):
Activity calls are given as the source filed them. No cut-off for these calls is given here.

What was measured:
[1] = Cytotoxicity against human HeLa cells after 2 hrs by high content imaging analysis; format: cell-based
[2] = Toxicity in 6 hrs post fertilized zebrafish embryo assessed as teratogenic effect by measuring malformation of notochord up to 50 uM up to 120 hrs post fertilization by inverted microscopic method; format: tissue-based, Danio rerio; conditions: in vivo
[3] = tested on: Zaire ebolavirus; assay: Antiviral activity against VSV pseudotyped Ebolavirus Mayinga expressing GFP infected in human HeLa cells assessed as inhibition of viral infection at 2 uM pre-incubated for 2 hrs followed by viral infection and measured after 8 hrs by cell mask deep red staining based assay; format: functional, organism-based; conditions: 1976
Method in brief: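 HeLa cells pretreated 2 h with compound, then infected with rVSV-EBOV-GP-GFP (8 h) or VSV-GFP (6 h), and stained with Cell Mask Deep Red. Relative inhibition = 1 minus (% GFP-expressing cells normalised to mock). Mean ± SD of three replicates, representative of three independent experiments.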

[4] = Drug metabolism in C57Bl/6 mouse assessed as dehydrogenation metabolite formation at 20 mg/kg/day, ip qd for 7 days measured at 24 hrs post last dose by UHPLC/MS analysis; format: ADME, organism-based; conditions: in vivo
Method in brief: (§1)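 Serum from two mice dosed 20 mg/kg/day i.p. taken 24 h after the last dose. Compound quantified by UHPLC/MS and screened for M+2, M+16, M-2 and M+32 products or combinations.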

[5] = Drug metabolism in C57Bl/6 mouse assessed as oxygenation metabolite formation at 20 mg/kg/day, ip qd for 7 days measured at 24 hrs post last dose by UHPLC/MS analysis; format: ADME, organism-based; conditions: in vivo; method in brief: as §1
[6] = Toxicity in 6 hrs post fertilized zebrafish embryo assessed as teratogenic effect by measuring liver morphology and color up to 50 uM up to 120 hrs post fertilization by inverted microscopic method; format: tissue-based, Danio rerio; conditions: in vivo
[7] = Hepatotoxicity in 6 hrs post fertilized transgenic l-fabp:EGFP zebrafish embryo assessed as change in liver area index up to 30 uM up to 120 hrs post fertilization by fluorescence assay; format: toxicity, Danio rerio; conditions: in vivo
Method in brief: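 Tg(l-fabp:EGFP) zebrafish embryos exposed from 6 hpf. At 120 hpf, liver area index (liver area/lateral body area) and liver fluorescence assessed by in vivo imaging.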

[8] = Apparent permeability from apical to basolateral side in MDCK cells; format: ADME, cell-based, Canis lupus familiaris; conditions: dog
Method in brief: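 Apparent permeability measured in MDCK cell monolayers, apical→basolateral and basolateral→apical directions, three biological replicates.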

[9] = Selectivity index, ratio of CC50 for HFF to EC50 for Ebolavirus H. sapiens-wt/1995/Kikwit-9510621 infected in human HeLa cells; format: toxicity, cell-based; conditions: read-out: Ratio CC50/EC50
[10] = Clearance in human liver microsomes after 1 hr; format: ADME, Microsome; conditions: read-out: CLH
Method in brief: (§2)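 Substrate depletion with mouse or human liver microsomes, 1 h at 37 °C. Clearance (μL/min/mg) and half-life derived.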

[11] = Myelotoxicity in 6 hrs post fertilized transgenic mpx:GFP zebrafish embryo assessed as reduction in neutrophil occurrence up to 40 uM measured at 72 hrs hrs post fertilization by fluorescence assay; parameters: species or system Danio rerio
Method in brief: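 Tg(mpx:GFP) zebrafish embryos with GFP-labelled neutrophils were treated with compound. At 72 hpf, neutrophil fluorescence of the whole embryo and neutrophil occurrence were assessed.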

[12] = Drug metabolism in C57Bl/6 mouse assessed as bis-oxygenation metabolite formation at 20 mg/kg/day, ip qd for 7 days measured at 24 hrs post last dose by UHPLC/MS analysis; format: ADME, organism-based; conditions: in vivo; method in brief: as §1
[13] = Toxicity in 6 hrs post fertilized zebrafish embryo assessed as tail detachment up to 50 uM up to 120 hrs post fertilization by inverted microscopic method; parameters: species or system Danio rerio; conditions: in vivo
[14] = tested on: HeLa; assay: Induction of lysosomotropism in human HeLa cells infected with Ebolavirus assessed as increase in red fluorescence at 2 uM for 2 hrs by acridine orange staining based assay; format: functional, cell-based
Method in brief: (§3)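 HeLa cells were pretreated with compound for 2 h, then given acridine orange for 30 min and washed. Red AO fluorescence in acidic compartments was imaged, and total intensity and average area were scored by high-content imaging. Eight wells per point, about 3000 cells/well, mean ± SD, representative of three independent experiments.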

[15] = tested on: HeLa; assay: Cytotoxicity against human HeLa cells at 50 uM after 2 hrs; format: cell-based
[16] = Toxicity in 6 hrs post fertilized zebrafish embryo assessed as teratogenic effect by measuring effect on blood circulation up to 50 uM up to 120 hrs post fertilization by inverted microscopic method; parameters: species or system Danio rerio; conditions: in vivo
[17] = biological target: Cathepsin B (Homo sapiens) (UniProt P07858); assay: Inhibition of cathepsin B activity in human HeLa cells at 2 uM after 12 hrs by magic red substrate based fluorescence assay; format: cell-based
Method in brief: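 HeLa cells were exposed to compound for 12 h, then given the Magic Red cathepsin B peptide reporter, washed, and imaged at Ex/Em 590/630. Total intensity and average area of red fluorescence were scored by high-content analysis. Eight wells per point, about 3000 cells/well, mean ± SD, three independent experiments.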

[18] = Solubility of the compound in pH 7.4 buffer by laser nephelometric method; format: physicochemical
Method in brief: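 Solubility at pH 7.4 was measured by laser nephelometry (light scattering), in triplicate.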

[19] = tested on: HeLa; assay: Induction of lysosomotropism in human HeLa cells infected with Ebolavirus assessed as expansion of acid compartments at 2 uM for 2 hrs by acridine orange staining based assay; format: functional, cell-based; method in brief: as §3
[20] = Half life in mouse liver microsomes; format: ADME, Microsome; method in brief: as §2
[21] = tested on: HeLa; assay: Induction of lysosome suppression in human HeLa cells assessed as vesicular compartment expansion pretreated for 2 hrs by uranyl acetate staining based transmission electron microscopic method; format: functional, subcellular
Method in brief: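 HeLa cells mock-treated or treated 2 h with compound, then left uninfected or infected with rVSV-EBOV-GP-GFP for 2 h or 6 h. Processed for transmission electron microscopy to examine vesicular compartments.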

[22] = Toxicity in 6 hrs post fertilized zebrafish embryo assessed as teratogenic effect by measuring malformation of eyes up to 50 uM up to 120 hrs post fertilization by inverted microscopic method; parameters: species or system Danio rerio; conditions: in vivo
[23] = biological target: Cytochrome P450 2D6 (Homo sapiens, UniProt P10635); assay: Inhibition of CYP2D6 (unknown origin) using 3-(2-(N, N-Diethyl-N-methylamino)ethyl)-7-Methoxy-4-Methylcoumarin as substrate; format: ADME; conditions: read-out: INH
Method in brief: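 CYP IC50 was taken from the net fluorescent signal after incubation at 37 °C for a set time with active cytochrome P450 enzyme and a fluorescent probe substrate.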

[24] = Toxicity in 6 hrs post fertilized zebrafish embryo assessed as lethal effect on egg coagulation up to 50 uM up to 120 hrs post fertilization by inverted microscopic method; parameters: species or system Danio rerio; conditions: in vivo
[25] = Acute toxicity in C57Bl/6 mouse assessed as effect on behavior at 20 mg/kg/day, ip qd for 7 days measured twice daily for 28 days; format: organism-based; conditions: in vivo, 672 h
Method in brief: (§4)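 Six healthy mice received 20 mg/kg i.p. once daily for seven doses. Behaviour and appearance observed twice daily for 28 days after the last dose.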

[26] = Half life in human liver microsomes; format: ADME, Microsome; method in brief: as §2
[27] = Solubility of the compound in deionized water; format: physicochemical
[28] = Acute toxicity in C57Bl/6 mouse assessed as effect on appearance at 20 mg/kg/day, ip qd for 7 days measured twice daily for 28 days; format: organism-based; conditions: in vivo, 672 h; method in brief: as §4
[29] = tested on: Ebolavirus; assay: Antiviral activity against Ebolavirus H. sapiens-wt/1995/Kikwit-9510621 infected in human HeLa cells assessed as inhibition of viral infection at 2 uM treated for 2 hrs after viral infection and measured after 24 hrs by EboV GP immunostaining based high content imaging analysis; format: functional, organism-based
[30] = tested on: Ebolavirus; assay: Antiviral activity against Ebolavirus; format: functional, organism-based; conditions: Orthoebolavirus

Cytochrome P450 2D6, sequence (P10635 whole entry): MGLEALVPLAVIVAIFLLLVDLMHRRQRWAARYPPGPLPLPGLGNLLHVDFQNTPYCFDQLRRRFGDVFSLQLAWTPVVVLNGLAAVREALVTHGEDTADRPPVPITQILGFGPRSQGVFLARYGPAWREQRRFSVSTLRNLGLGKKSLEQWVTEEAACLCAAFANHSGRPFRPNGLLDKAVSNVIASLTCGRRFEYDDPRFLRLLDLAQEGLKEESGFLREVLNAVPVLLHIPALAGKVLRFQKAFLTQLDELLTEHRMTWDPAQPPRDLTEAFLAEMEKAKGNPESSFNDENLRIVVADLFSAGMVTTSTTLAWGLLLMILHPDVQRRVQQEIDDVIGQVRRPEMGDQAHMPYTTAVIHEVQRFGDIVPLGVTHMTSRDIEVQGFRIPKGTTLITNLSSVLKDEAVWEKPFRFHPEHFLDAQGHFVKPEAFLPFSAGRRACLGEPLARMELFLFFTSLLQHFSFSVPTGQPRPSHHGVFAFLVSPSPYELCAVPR

SMILES | CC50 at 2 h [1] [µM] | Activity [2] | Activity [6] | selectivity ratio [9] | Activity [13] | Activity [14] | Activity [15] | Activity [16] | inhibition [17] | Activity [19] | Activity [22] | Activity [24] | Activity [29] | further results
Cl.Cl.Cl.Cl.c1cc(NCCCCN2CCOCC2)c2ccc3c(ccc4c(NCCN5CCOCC5)ccnc43)c2n1 | 8 | Non-Toxic | Non-Toxic | 11.2 | Non-Toxic | inactive | Toxic | Non-Toxic | Active | Active | Non-Toxic | Non-Toxic | inactive | Activity [3]: Active; Drug metabolism [4]: Metabolite_Notdetected; Drug metabolism [5]: Metabolite_Notdetected; Activity [7]: Non-Toxic; Papp A→B [8]: 39.3 to 67.2 ×10⁻⁶ cm/s; microsomal CLint [10]: 32.9 µL/min/mg; Activity [11]: Non-Toxic; Drug metabolism [12]: Metabolite_Notdetected; solubility kinetic [18]: > 0.05 mg/mL; half-life [20]: 62.1 min; Activity [21]: Active; IC50 [23]: > 10 µM; Activity [25]: Non-Toxic; half-life [26]: 42.1 min; solubility [27]: ≥ 25 mg/mL; Activity [28]: Non-Toxic
Cl.Cl.Cl.Cl.c1cc(NCCN2CCOCC2)c2ccc3c(ccc4c(NCCN5CCOCC5)ccnc43)c2n1 | > 20 | Non-Toxic | Non-Toxic | > 36.5 | Non-Toxic | inactive | Toxic | Non-Toxic | Active | Active | Non-Toxic | Non-Toxic | inactive | EC50 [30]: 0.7 µM
